Screening results from PubChem.
Compounds with a hit are over-represented: about 1.6% of the library has one in this group of screens.
Pf gametocyte – inhibitors of late stage P. falciparum gametocyte viability | actives 0.065% (n = 150,000) | P. falciparum stage V gametocytes, ATP luminescence, 24 h | inhibition, % at 10.9 µM | AID 743093;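 active means inhibition above the mean plus 3 SD of compounds within the control limits, set per campaign, cut at about 38% in these data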;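 further: 0% = DMSO wells and 100% = medium only without gametocytes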
Mdm2 ligase inh – blocks human Mdm2 ubiquitin ligase activity; signal enhancement, % at 5 µM; cell-based MDM2 ubiquitination luciferase reporter, 2 h; 0 = plate control, 100 = twice control, blank-subtracted; Q00987; AID 1230; actives 0.11% (n = 210,000);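 active means signal enhancement of 30% or more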;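 further: luminescence tracks abundance of the self-degrading MDM2-luciferase fusion protein; higher signal means inhibition of MDM2 E3 ligase activity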
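system = mammalian cells stably expressing self-ubiquitinating, self-degrading MDM2 E3–luciferase fusion | quantity = 2000 cells per well seeded | incubation = 4 h cell settling then 2 h compound exposure, 37 °C | signal = SteadyLite luminescence, 15 min reagent step | benchmarks = plate control and blank wells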
Wee1 degr inh – blocks degradation of human Wee1 kinase; reporter increase, % at 5 µM; actives 1.2% (n = 220,000); P30291; HeLa Luc-Wee1K328M stability, luciferase luminescence; 100% = proteasome inhibitor MG132 effect;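 active means activation above the mean of all tested compounds plus 3 SD, set per screening run, cut at about 8.8% in these data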;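 further: cells exposed to compound for 20 h before luminescence read; 0% = DMSO alone and 100% = MG132 at 30 µM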
Target sequence (P30291 whole entry K328M): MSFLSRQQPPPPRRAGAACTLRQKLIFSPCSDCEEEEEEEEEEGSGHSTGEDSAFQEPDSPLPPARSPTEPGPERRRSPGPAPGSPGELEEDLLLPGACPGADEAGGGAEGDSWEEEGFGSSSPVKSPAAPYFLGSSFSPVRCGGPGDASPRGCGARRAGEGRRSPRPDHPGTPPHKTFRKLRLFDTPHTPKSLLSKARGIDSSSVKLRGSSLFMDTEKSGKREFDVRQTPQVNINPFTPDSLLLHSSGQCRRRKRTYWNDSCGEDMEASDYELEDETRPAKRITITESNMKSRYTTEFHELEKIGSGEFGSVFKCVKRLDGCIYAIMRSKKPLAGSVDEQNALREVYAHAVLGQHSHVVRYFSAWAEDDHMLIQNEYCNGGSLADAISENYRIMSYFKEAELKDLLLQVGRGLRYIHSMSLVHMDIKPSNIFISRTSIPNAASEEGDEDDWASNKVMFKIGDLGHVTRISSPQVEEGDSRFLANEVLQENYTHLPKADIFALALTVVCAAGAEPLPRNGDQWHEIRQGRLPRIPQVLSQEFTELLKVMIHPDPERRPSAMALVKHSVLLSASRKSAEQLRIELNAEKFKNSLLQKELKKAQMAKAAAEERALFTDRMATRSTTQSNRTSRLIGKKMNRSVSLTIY
TNF death inh – inhibitors of TNF-alpha induced necroptosis in Jurkat FADD-/- cells; AID 463075; Jurkat FADD-/- TNF necroptosis rescue, ATP luminescence, 24 h; 0 = TNF only, 100 = no-TNF cells; actives 0.068% (n = 220,000); activation (protection from cell death), % at 10 µM;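 active means activation, meaning protection from cell death, of at least 50% relative to plate controls; inactive means activation below 50%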;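 further: necroptosis triggered by 40 ng/mL TNF-alpha added together with compound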
L929 necroptosis – L929 zVAD cell death inhibition | L929 zVAD necroptosis rescue, ATP luminescence, 24 h; with zVAD 60 µM | viability rescue, % at 10 µM | actives 0.38% (n = 220,000);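 active means activation, scaled between plate controls, above about 75%, limit read from the data; inactive means activation under that limit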;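 further: 0% = zVAD with DMSO and 100% = DMSO alone without zVAD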
Wee1 degr conf – confirmation of human Wee1 degradation inhibitors | HeLa Luc-Wee1K328M degradation, luminescence; vehicle 0%, proteasome-blocked wells 100% | AID 1410 | actives 4% (n = 1,100) | activation, % at 5 µM | shares compounds with Wee1 degr inh; in the data active means activation above about 8.9%
The depositor's hits bear a star; nt = no result given.

SMILES | Pf gametocyte | Mdm2 ligase inh | Wee1 degr inh | TNF death inh | L929 necroptosis | Wee1 degr conf
O=C1N=C(N2CCCC2C(=O)O)S/C1=C\c1ccco1 (centres undefined) | 16 | -30 | 13* | -1 | -3 | 3
Cc1ccc(S(=O)(=O)N2CCCC(C(=O)Nc3ccc(NC(=O)c4ccccn4)cc3)C2)cc1 (centres undefined) | -4 | -1 | 1 | -6 | 0 | nt
Cc1ccc(Oc2ncccc2CO)cc1 | -10 | -4 | 8 | 4 | 2 | nt
COc1ccc(CNC(=O)CCCc2ccccc2)cc1 | 3 | 1 | 1 | 1 | 0 | nt
CCN(CC)C(=O)c1c(-c2ccccc2)oc2ccc(OC)cc12 | -2 | -10 | 17* | 0 | nt | 0
CCOc1ccc(-c2cc(C(=O)NN3CCN(C)CC3)c3cc(Cl)ccc3n2)cc1 | -7 | -19 | 11* | 2 | 5 | 1
Cc1ccc(S(=O)(=O)N2CCOCC2)cc1C(=O)N(C)CCOc1ccc(Cl)cc1 | nt | 3 | 12* | 0 | 0 | 0
CCOC(=O)CC(NC(=O)Cn1nnc(-c2ccccc2C)n1)c1ccc(OC)cc1 (centres undefined) | nt | -6 | 12* | 2 | 0 | 2
CCCN(CCC)CCCNC(=O)C1c2cc(OC)c(OC)cc2C(=O)N(C)C1c1cccs1 (centres undefined) | nt | -14 | 3 | 1 | 0 | nt
NC(N)=NS(=O)(=O)c1ccc(N)cc1 | nt | nt | 11* | 1 | 61 | 1
Cc1cc(-c2nnc(-c3cccc(Cl)c3)o2)no1 | -3 | -19 | 18* | 1 | 0 | 2
CN(Cc1nccn1C)C(=O)CC1C(=O)NCCN1Cc1cccc(Oc2ccccc2)c1 (centres undefined) | nt | -5 | 12* | 0 | 0 | 1
CC(C)CN1CN(S(=O)(=O)c2cccs2)c2nc3ccccc3nc21 | nt | 4 | -2 | -2 | -1 | nt
CN(C)/C=C(/C(=O)c1ccc(Cl)cc1Cl)S(=O)(=O)c1ccc(Cl)cc1 | 5 | 1 | 1 | 0 | 0 | nt
COc1ccccc1N1CCN(CC(O)COc2ccc3c(C)cc(=O)oc3c2)CC1 (centres undefined) | nt | -11 | 17* | 1 | 1 | 0
Cn1c(CNc2cccc(Cl)c2)nnc1SCC(=O)OC1CCCCC1 | 1 | 11 | -1 | -3 | 0 | nt
COc1ccccc1N1CCN(C(=O)CN(C2CCCCC2)S(C)(=O)=O)CC1 | 0 | -4 | 2 | 1 | 1 | nt
COC(C(=O)Nc1cc([N+](=O)[O-])ccc1C)c1ccccc1 (centres undefined) | 2 | -14 | -2 | 4 | 0 | nt
O=C(/C=N\O)NCCCNCc1ccccc1 | nt | -21 | 16* | -1 | 0 | 1
O=C(O)c1ccc2nc3c(nc2c1)-c1ccccc1C3=O | -18 | 0 | 17* | -2 | 2 | 5
COc1cc(/C=N/NC(=O)c2cc(C3CC3)[nH]n2)ccc1O | 15 | -7 | 12* | 8 | 75 | -1
CCOC(=O)c1ccc2nc(Nc3nc4ccc(F)cc4s3)sc2c1 | nt | -9 | 1 | 1 | 1 | nt
Cc1ccc(Nc2nc(-c3ccncc3)cs2)cc1 | 14 | -11 | 18* | 2 | 5 | 7
Cn1ncc(Br)c1C(=O)Nc1cccc(C(F)(F)F)c1 | -5 | -11 | -4 | 0 | 0 | nt
CCOc1ccc(S(=O)(=O)NCCC(=O)N2CCN(c3ccc(OC)cc3)CC2)cc1 | 1 | -12 | 11* | 1 | 0 | -1
SMILES | Pf gametocyte | Mdm2 ligase inh | Wee1 degr inh | TNF death inh | L929 necroptosis | Wee1 degr conf
O=C(Nc1nc2c(s1)CCCC2)c1cc2n(n1)C(C(F)(F)F)CC(C1CC1)N2 (centres undefined) | nt | -20 | 15* | -1 | 8 | 2
COc1cccc(C2CC(c3ccccc3C)n3nc(N)nc3N2)c1 (centres undefined) | nt | -4 | 4 | 0 | 1 | nt
Cc1ccccc1OCC(=O)Nc1ccccc1-c1ccccc1 | -23 | nt | nt | nt | nt | nt
O=C(N/N=C/C(Br)=C\c1ccccc1)c1cccs1 | 4 | -7 | 12* | 4 | 2 | 5
C=CCOC(=O)C1=C(C)NC(=O)NC1c1ccc(OCC)cc1 (centres undefined) | 10 | nt | nt | nt | nt | nt
COc1cc(/C=C/c2nnc3c4ccccc4ncn23)cc(OC)c1OC | -1 | -5 | 2 | -4 | 1 | nt
